Results published in ChEMBL document CHEMBL4425169 (ACS Med Chem Lett, 2016).

What was measured:
[1] = test system: Rattus norvegicus; test: Diuretic activity in Sprague-Dawley rat at 3 mg/kg via oral gavage administered 30 mins prior to void induction by loading saline measured upto 4 hrs relative to vehicle treated control; assay type: functional
Summary of the method: (§1)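 Acute 4 h study in Sprague-Dawley rats after oral dosing, n = 5 per group. Urine volume and sodium and potassium excretion were expressed as fold increase over vehicle-treated animals. Significance was tested versus vehicle (p < 0.05 or p < 0.01).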

[2] = test system: Rattus norvegicus; test: Natriuretic activity in Sprague-Dawley rat at 10 mg/kg via oral gavage administered 30 mins prior to void induction by loading saline measured upto 4 hrs relative to vehicle treated control; assay type: functional; summary of the method: as §1
[3] = Dose normalized AUC in dog at 2 mg/kg, po; assay type: ADME, organism-based, Canis lupus familiaris; conditions: in vivo
[4] = Drug metabolism in monkey hepatocytes assessed as oxidation at 1 uM measured at 120 mins; assay type: ADME, cell-based, Macaca mulatta, Hepatocyte; conditions: rhesus monkey, 2 h
[5] = target: Cytochrome P450 2C9 (Homo sapiens, UniProt P11712); test: Reversible inhibition of human CYP2C9; assay type: ADME
Cytochrome P450 2C9, sequence (P11712 whole entry): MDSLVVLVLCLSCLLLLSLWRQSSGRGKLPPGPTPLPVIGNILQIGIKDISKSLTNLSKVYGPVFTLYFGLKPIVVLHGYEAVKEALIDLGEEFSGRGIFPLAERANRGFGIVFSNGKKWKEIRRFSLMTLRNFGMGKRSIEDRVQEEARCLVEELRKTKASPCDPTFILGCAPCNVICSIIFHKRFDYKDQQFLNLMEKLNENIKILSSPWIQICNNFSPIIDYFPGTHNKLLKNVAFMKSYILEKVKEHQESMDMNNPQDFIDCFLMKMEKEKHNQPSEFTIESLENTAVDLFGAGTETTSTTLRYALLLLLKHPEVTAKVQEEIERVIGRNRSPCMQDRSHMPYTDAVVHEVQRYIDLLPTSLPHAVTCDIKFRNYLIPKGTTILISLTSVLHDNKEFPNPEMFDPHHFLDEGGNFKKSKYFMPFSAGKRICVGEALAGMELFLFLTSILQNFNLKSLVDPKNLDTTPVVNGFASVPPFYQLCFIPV

[6] = Cardiotoxicity in vagotomized cardiovascular dog model assessed as effect on PR interval at plasma concentration <= 11.6 uM at 1 to 7 mg/kg, iv administered during three sequential 30 min periods; assay type: toxicity, organism-based, Canis lupus familiaris; conditions: in vivo, 0.5 h
Summary of the method: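 Anesthetized, vagotomized dogs received IV infusions over sequential periods at 1, 2 and 7 mg/kg (10 mg/kg cumulative). Heart rate, mean arterial pressure and ECG intervals (PR, QRS, QT/QTc) were recorded predose and during each infusion period. Plasma concentrations were measured.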

[7] = test system: Rattus norvegicus; test: Antihypertensive activity in spontaneously hypertensive rat assessed as reduction in systolic blood pressure at 10 mg/kg via oral gavage qd administered for 4 days measured on day 4 by telemetry (reference value: 2.5 +/- 2.2 mmHg); assay type: functional
[8] = Drug excretion in bile duct cannulated rat urine; assay type: ADME; conditions: in vivo

**Q.** What does the source list for `Cc1c([C@@H](O)CN2CCN(C[C@H](O)c3ccc4c(c3C)COC4=O)CC2)ccc2c1COC2=O` [MK-7145]?
**A.** fold change (FC) [1]: 9; fold change (FC) [2]: 8.5; AUC/dose [3]: 0.32 µM·kg·h/mg; Drug metabolism [4]: 15 to 37%; IC50 [5]: > 50 µM; Activity [6]: Non-Toxic; Activity [7]: 19.9 mmHg; Drug excretion [8]: Metabolite_Detected
